Source: ChEMBL document CHEMBL1800034, “A synthetic 7,8-dihydroxyflavone derivative promotes neurogenesis and exhibits potent antidepressant effect” (J Med Chem, 2010)
The source made the active and inactive calls. The rule behind the calls is not given here.

Tests used:
Mus musculus [1] = experiment: Toxicity in C57BL/6J mouse assessed as affect on complete blood count analysis at 5 mg/kg, po for 3 weeks; type: organism-based; parameters: dose 5 mg/kg, route oral; settings: in vivo, 504 h
In short: (§1)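 Mice were dosed orally at 5 mg/kg for 3 weeks, with saline-treated controls. Major organs were examined for pathological changes, and a complete blood count was done.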

Mus musculus [2] = experiment: Neuroprotective activity in TrkB F616A knock in mouse assessed as inhibition of kainic acid-induced caspase 3 activation in brain homogenates at 5 mg/kg, po administered 4 hrs prior to kainic acid challenge measured after 4 days by immunoblotting in presence of TrkB F616A inhibitor 1NMPP1; type: functional, organism-based; parameters: dose 5 mg/kg
In short: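 TrkB F616A knock-in mice, 2–3 months old, were given 1NMPP1 at 25 µM in drinking water one day beforehand. They were then gavaged with compound at 5 mg/kg, followed 4 h later by kainic acid at 20 mg/kg. Brains were taken 4 days later, homogenized and ultracentrifuged. 40 µg of supernatant was immunoblotted.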

Mus musculus [3] = experiment: Toxicity in C57BL/6J mouse assessed as pathological changes in muscle at 5 mg/kg, po for 3 weeks; type: organism-based, Muscle tissue; parameters: dose 5 mg/kg, route oral; settings: in vivo, 504 h; in short: as §1
Mus musculus [4] = experiment: Toxicity in C57BL/6J mouse assessed as pathological changes in intestine at 5 mg/kg, po for 3 weeks; type: organism-based; parameters: dose 5 mg/kg, route oral; settings: in vivo, 504 h; in short: as §1
Mus musculus [5] = experiment: Agonist activity at TrkB in C57BL/6J mouse brain assessed as AKT phosphorylation at 1 mg/kg, po after 1 to 16 hrs by immunoblotting; type: functional, organism-based; parameters: dose 1 mg/kg
In short: (§2)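 C57BL/6J mice got a single oral dose of 1 mg/kg. Brains were collected at several time points, about 1 to 16 h after dosing. Lysates were immunoblotted for TrkB phosphorylation and for downstream Akt and MAPK phosphorylation.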

Mus musculus [6] = experiment: Toxicity in C57BL/6J mouse assessed as pathological changes in lungs at 5 mg/kg, po for 3 weeks; type: organism-based; parameters: dose 5 mg/kg, route oral; settings: in vivo, 504 h; in short: as §1
[7] = Cytotoxicity at E17 rat primary cortical neurons assessed as cell death at 5 uM by LDH assay; type: cell-based; settings: cerebral cortex neuron
Mus musculus [8] = experiment: Agonist activity at TrkB in C57BL/6J mouse brain assessed as AKT phosphorylation at Ser473 at 1 mg/kg, po after 1 to 16 hrs by immunoblotting; type: functional, organism-based; parameters: dose 1 mg/kg; in short: as §2
Mus musculus [9] = experiment: Agonist activity at TrkA in C57BL/6J mouse brain lysate assessed as TrkA phosphorylation at Y794 at 5 mg/kg, po administered for 21 days by immunoblotting; type: functional, organism-based; parameters: dose 5 mg/kg
In short: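 Adult male C57BL/6J mice, 8 per group, dosed orally by gavage once daily for 21 days; saline was the vehicle. Brain lysates were immunoblotted with anti-p-TrkA 794 and anti-p-TrkB 817.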

Mus musculus [10] = experiment: Toxicity in C57BL/6J mouse assessed as pathological changes in liver at 5 mg/kg, po for 3 weeks; type: organism-based; parameters: dose 5 mg/kg, route oral; settings: in vivo, 504 h; in short: as §1

CN(C)c1ccc(-c2cc(=O)c3ccc(O)c(O)c3o2)cc1
Activity (Mus musculus [1]): Non-toxic
inhibition (Mus musculus [2]): inactive
Activity (Mus musculus [3]): Non-toxic
Activity (Mus musculus [4]): Non-toxic
Activity (Mus musculus [5]): Active
Activity (Mus musculus [6]): Non-toxic
Activity [7]: Non-toxic
Activity (Mus musculus [8]): Active
Activity (Mus musculus [9]): inactive
Activity (Mus musculus [10]): Non-toxic
